The source of these data is ChEMBL document CHEMBL5335784, “Discovery of a novel 1,3,4-oxadiazol-2-one-based NLRP3 inhibitor as a pharmacological agent to mitigate cardiac and metabolic complications in an experimental model of diet-induced metaflammation” (Eur J Med Chem, 2023).

Molecules are shown by their SMILES. The source made the active and inactive calls. The rule behind the calls is not given here.

The test system of data set [1] is Rattus norvegicus. The experiment in a line: Cardioprotective activity against myocardial ischemia/reperfusion injury-induced contractile impairment and standard diet fed Wistar rat model assessed as developed LVP recovery at 20 mg/kg/day, ip administered for 4 weeks followed by excised heart exposed to global ischemia for 30 mins and reperfusion for 120 mins and measured at the end of reperfusion (reference value: 43 +/-7 mmHg). In kind it is functional.

The nature of data set [2]: Effect on IL-1 beta level in standard diet fed Wistar rat serum at 20 mg/kg/day, ip administered for 4 weeks by ELISA. In kind it is toxicity, organism-based. Conditions: in vivo, 672 h. Put shortly:
(§1)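 Male Wistar rats on HFD or SD for 12 weeks received 20 mg/kg/day i.p. (saline, 2% DMSO, 5% Cremophor-EL) or vehicle for the last 28 days. Circulating IL-1β, TNF-α, BNP and Gal-3 quantified by ELISA in blood collected after sacrifice. n=6–7 per group.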
(In general: An ELISA detects its analyte on a solid surface through an enzyme-linked reagent.)

Data set [3] is described as follows: Effect on BNP level in standard diet fed Wistar rat plasma at 20 mg/kg/day, ip administered for 4 weeks. The format is toxicity, organism-based. The settings on record: in vivo, 672 h. The method in brief: as §1
The subject of data set [4] is Rattus norvegicus. Put plainly: Cardioprotective activity against myocardial ischemia/reperfusion injury-induced contractile impairment and standard diet fed Wistar rat model assessed as left ventricular end diastolic pressure at 20 mg/kg/day, ip administered for 4 weeks followed by excised heart exposed to global ischemia for 30 mins and reperfusion for 120 mins and measured at the end of reperfusion (reference value: 21 +/-2 mmHg). The format is functional.

Data set [5] relates to Rattus norvegicus. The experiment in a line: Cardioprotective activity against ischemia/reperfusion-induced myocardial injury and standard diet fed Wistar rat model assessed as decrease in LDH activity in coronary effluents at 20 mg/kg/day, ip administered for 4 weeks followed by excised heart exposed to global ischemia for 30 mins and reperfusion for 120 mins and measured during first 10 mins of reperfusion by spectrophotometric analysis. In kind it is functional, organism-based. Put shortly: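 HFD or SD rats, dosed 20 mg/kg/day i.p. for the final 28 days, anaesthetised with ethyl carbamate (2 g/kg i.p.). Hearts Langendorff-perfused with Krebs–Henseleit buffer (pH 7.4, 37 °C, 12 ml/min); 40 min stabilization, 30 min global no-flow ischemia, 120 min reperfusion. Coronary effluent collected on ice before ischemia and at 10, 20, 30 min reperfusion; LDH activity by McQueen method. n=6–7.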

The test system of data set [6] is Rattus norvegicus. The experiment in a line: Cardioprotective activity against high fat diet fed-induced metaflammation Wistar rat model assessed as reduction in myocardial damage by measuring reduction in plasma BNP level at 20 mg/kg/day, ip administered for 4 weeks by ELISA. The format is functional, organism-based. The method in brief: as §1
The test system of data set [7] is Rattus norvegicus. The experiment in a line: Antiinflammatory activity against high fat diet fed-induced metaflammation Wistar rat model assessed as reduction in HFD-induced anthropometric alterations by measuring reduction in perirenal fat deposition at 20 mg/kg/day, ip administered for 4 weeks. In kind it is functional, organism-based. Put shortly: (§2)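 Male Wistar rats on high-fat diet (60% kcal fat) or standard diet for 12 weeks; 20 mg/kg/day i.p. or vehicle (saline, 2% DMSO, 5% Cremophor-EL) over the last 28 days. Body weight recorded weekly. After sacrifice, abdominal, epididymal, retroperitoneal and perirenal fat, liver and heart excised and weighed. Cardiac somatic index = heart weight/body weight ×100. n=6–7 per group.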

The nature of data set [8]: Effect on TNF-alpha level in standard diet fed Wistar rat serum at 20 mg/kg/day, ip administered for 4 weeks by ELISA. The settings on record: in vivo, 672 h. In kind it is toxicity, organism-based. The method in brief: as §1
A short description of data set [9]: Effect on glyco-metabolic profile in standard diet fed Wistar rat assessed as effect on total cholesterol level in plasma at 20 mg/kg/day, ip administered for 4 weeks. The format is toxicity, organism-based. The settings on record: in vivo, 672 h. Put shortly: (§3)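 Rats fed HFD or SD for 12 weeks, dosed 20 mg/kg/day i.p. in saline/2% DMSO/5% Cremophor-EL during the final 28 days. Serum obtained after sacrifice by centrifuging blood at 2000 x g, 10 min, 4 °C. Glucose read by glucometer; total, HDL and LDL cholesterol and triglycerides measured with commercial kits. n=6–7 per group.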

The nature of data set [10]: Effect on developed LVP recovery in standard diet fed Wistar rat model at 20 mg/kg/day, ip administered for 4 weeks (reference value: 69 +/-4 mmHg). The settings on record: in vivo, 672 h. The format is toxicity, organism-based.
Data set [11] deals with Rattus norvegicus. Put plainly: Inhibition of ischemia/reperfusion-induced NLRP3 inflammasome activation in ischemia/reperfusion-induced myocardial injury and standard diet fed Wistar rat model assessed as decrease in NLRP3 protein expression at 20 mg/kg/day, ip administered for 4 weeks followed by excised heart exposed to global ischemia for 30 mins and reperfusion for 120 mins by immunoblot analysis. In kind it is functional, organism-based. Put shortly:
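Left ventricles from Langendorff hearts (30 min global ischemia/120 min reperfusion) of HFD or SD rats dosed 20 mg/kg/day i.p. for the final 28 days. Tissue homogenized in RIPA buffer with protease/phosphatase inhibitors. 50 μg protein run on 8% SDS-PAGE and immunoblotted for NLRP3 (1:500), normalized to β-actin by densitometry; n=4 per group.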
(In general: In western blotting, separated proteins are transferred to a membrane and probed.)

Data set [12] relates to Rattus norvegicus. The experiment in a line: Antiinflammatory activity against high fat diet fed-induced metaflammation Wistar rat model assessed as reduction in HFD-induced metabolic alterations by measuring reduction in total cholesterol level in plasma at 20 mg/kg/day, ip administered for 4 weeks. The format is functional, organism-based. The method in brief: as §3

Data set [13] deals with Rattus norvegicus. The experiment in a line: Antiinflammatory activity against high fat diet fed-induced metaflammation Wistar rat model assessed as reduction in HFD-induced anthropometric alterations by measuring reduction in liver weight at 20 mg/kg/day, ip administered for 4 weeks. In kind it is functional, organism-based. The method in brief:
as §2

The test system of data set [14] is Rattus norvegicus. The experiment in a line: Antiinflammatory activity against high fat diet fed-induced metaflammation Wistar rat model assessed as reduction in HFD-induced anthropometric alterations by measuring reduction in heart weight at 20 mg/kg/day, ip administered for 4 weeks. The format is functional, organism-based. The method in brief: as §2
The subject of data set [15] is Rattus norvegicus. Put plainly: Cardioprotective activity against ischemia/reperfusion-induced myocardial injury and high diet fed obese Wistar rat model assessed as infarct size at 20 mg/kg/day, ip administered for 4 weeks followed by excised heart exposed to global ischemia for 30 mins and reperfusion for 120 mins and measured at the end of reperfusion by nitroblue tetrazolium staining based analysis (Rvb ~ 70+/-1%). The format is functional. Conditions: 672 h. Put shortly:
(§4)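 Hearts from HFD or SD rats (20 mg/kg/day i.p., last 28 days) Langendorff-perfused (KH buffer, 37 °C, 12 ml/min). After 40 min stabilization they underwent 30 min global ischemia and 120 min reperfusion. The LV was stained; unstained necrotic and stained viable tissue separated and weighed. Infarct size expressed as % of LV mass. n=6–7.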

In data set [16] the test system is Rattus norvegicus. The experiment in a line: Inhibition of ischemia/reperfusion-induced oxidative stress in ischemia/reperfusion-induced myocardial injury and standard diet fed Wistar rat model assessed as decrease in cardiac MDA level at 20 mg/kg/day, ip administered for 4 weeks followed by excised heart exposed to global ischemia for 30 mins and reperfusion for 120 mins by TBARS assay. The format is functional, organism-based. Put shortly:
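Same rat diet, dosing and Langendorff ischemia/reperfusion protocol. LV homogenized 10% w/v in 0.9% KCl pH 7.4. Homogenate heated at 100 °C for 15 min with TCA and TBA plus butylated hydroxytoluene, centrifuged, and read at […]. MDA expressed as nmol/g heart tissue, compared with sham hearts perfused for 190 min.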

The subject of data set [17] is Rattus norvegicus. The experiment in a line: Antiinflammatory activity against high fat diet fed-induced metaflammation Wistar rat model assessed as reduction in HFD-induced anthropometric alterations by measuring reduction in retroperitoneal fat deposition at 20 mg/kg/day, ip administered for 4 weeks. In kind it is functional, organism-based. Put shortly:
as §2

Data set [18] has as its system Rattus norvegicus. Put plainly: Cardioprotective activity against ischemia/reperfusion-induced myocardial injury and standard diet fed Wistar rat model assessed as infarct size at 20 mg/kg/day, ip administered for 4 weeks followed by excised heart exposed to global ischemia for 30 mins and reperfusion for 120 mins and measured at the end of reperfusion by nitroblue tetrazolium staining based analysis (Rvb ~ 62+/-2%). The settings on record: 672 h. The format is functional. Put shortly: as §4

Data set [19] in a line: Effect on developed LVP recovery in high diet fed obese Wistar rat model at 20 mg/kg/day, ip administered for 4 weeks (reference value: 54 +/-6 mmHg). The format is toxicity, organism-based. The settings on record: in vivo, 672 h.

Take `CCOC(=O)Cn1nc(Cc2ccccc2Cl)oc1=O`: the Activity is 80 mmHg with Rattus norvegicus [1]; “Non-Toxic” in data set [2]; “Non-Toxic” in data set [3]; 13 mmHg in the data set on Rattus norvegicus [4]; “Non-Toxic” in data set [8]; “Non-Toxic” in data set [9]. Further, the results for the Activity in [10] and in [19] were 65 mmHg and 64 mmHg, respectively. Moreover, the result in the data set on Rattus norvegicus [5], in the data set with Rattus norvegicus [6], with Rattus norvegicus [7], in the data set with Rattus norvegicus [12], in the data set on Rattus norvegicus [13] and in the data set with Rattus norvegicus [14] was Active. Also, the outcome in the data set with Rattus norvegicus [17] was Active. Moreover, the inhibition entry in the data set with Rattus norvegicus [11] and with Rattus norvegicus [16] was “Active” each time. For the same compound, the infarct size in vivo at 20 mg/kg/day is around 61% with Rattus norvegicus [15] and around 53% in the data set on Rattus norvegicus [18].
